Screening data (PubChem)
In the library only some 5.7% were active in any assay of this set; here they are far more common.
Mdm2 MdmX PPI – inhibitors of human Mdm2/MdmX interaction; O15151+Q00987; SaOS-2 split-luciferase Mdm2/MdmX complementation, luminescence; inhibition, % at 8 µM; AID 485346; hit rate 3% among 330,000;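 active = inhibition of at least 50% at 8 µM in the primary screen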
CSC inhib – cancer stem cell inhibition. AID 2717. hit rate 1.1% among 300,000. inhibition, % at 7.5 µM. cancer stem cell-like cells viability, luminescence; in the data active = inhibition above about 75%; inconclusive = no clear call, values can overlap the other calls; tested in HMLE shEcad cells
SKKanGAS inh – SKKanGAS growth inhibition; hit rate 1.3% among 300,000; S. pyogenes SKKanGAS, kanamycin growth, BacTiter-Glo, 6 h; inhibition, % at 7.5 µM; AID 1662;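 active = mean replicate score, as percent of positive control median, at least 50; inconclusive = mean below 50 but one replicate at or above 50; inactive = mean and every replicate below 50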;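 also: strain carries kanamycin resistance gene driven by streptokinase promoter and grows in 40 µg/ml kanamycin; loss of luminescence reflects streptokinase promoter inhibition or plain growth inhibition; 0% = median of DMSO wells and 100% = positive control at its reference dose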
Beta cell apopt – blocks beta cell apoptosis | INS-1E cytokine-induced death, ATP luminescence, 48 h; percent of positive-control rescue, neutral wells zero | protection from apoptosis, % (concentration not given with the values) | hit rate 0.8% among 300,000;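 active = Every replicate reaches about 75%, or at least half do and their mean reaches it too, limit read from the data; inconclusive = At least half of replicates reach the limit but their mean does not; inactive = Under half of replicates reach the limit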;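 also: 0% = cytokine-treated negative control wells and 100% = positive control rescue; higher means more ATP so stronger rescue from cytokine killing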
Calb FLC – affects C. albicans growth with fluconazole. C. albicans CaCi-2 (fluconazole-resistant clinical isolate) + fluconazole, Alamar Blue growth, 48 h. growth inhibition, % (test concentration not listed). hit rate 0.57% among 300,000. AID 1979;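 active = growth inhibition above about 58% in most replicates, limit read from the data, passing the limit was not always enough; inconclusive = exactly half the replicates above a set limit; inactive = most replicates below a set limit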;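 also: all wells also contain fluconazole at 8 µg/ml as a sub-toxic cotreatment; 0% = median of DMSO wells and 100% = median of geldanamycin control wells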
T cruzi inh – blocks replication of Trypanosoma cruzi; T. cruzi beta-gal in NIH3T3, luminescence, 90 h; inhibition, % (no concentration beside the values); hit rate 1.4% among 300,000; AID 1885;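 active = mean inhibition across valid replicates above about 55%, limit read from the data; inconclusive = mean below that limit but half or more replicates reach it; inactive = mean below it, under half of replicates reach it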;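 also: signal also drops with host cell toxicity which is not excluded here; 0% = plate median of DMSO wells and 100% = zero luminescence signal; higher percent means less beta-gal luminescence so fewer parasites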
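compound dosing = single 50 nL compound addition per well in DMSO | material = NIH/3T3 host cells with β-galactosidase reporter T. cruzi | input = 5,000 host fibroblasts per well | timing = ≥90 h infection period, 3 h prior cell attachment | read-out basis = percent inhibition of parasite-derived β-gal signal | detection = GalScreen β-gal luminescence, detergent lysis, 60 min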
Active calls of the source: *; ? = inconclusive; · = no result shown.

SMILES | Mdm2 MdmX PPI | CSC inhib | SKKanGAS inh | Beta cell apopt | Calb FLC | T cruzi inh
COc1cc(/C=C2/C(=O)NN(c3ccc(Cl)cc3)C2=O)cc(OC)c1O | 2.7 | 0.6 | -1.3 | -5.6 | 90.2* | 5.5
COc1c(C(=O)Nc2nnc(C3CC3)s2)csc1Cl | -17.6 | -6.1 | -7.6 | -1.4 | 8.7 | -6.9
Oc1c(Br)cc(Br)cc1/C=N/NC(=S)N[C@H]1CC2C=CC1C2 (stereo not given in full) | 29.8 | 101.8* | 119.8* | 73.3 | -8.1 | -18.9
COc1ccccc1C(=O)NNC(=O)C(=O)Nc1ccc(C)c(Cl)c1 | 8.7 | · | 98.1* | -3.8 | -3.6 | 2.5
CC1Cc2cc(S(=O)(=O)N3CCC(C(=O)N(C)Cc4ccco4)CC3)ccc2N1C(=O)C1CCC1 (stereo not given) | 11.8 | -3.6 | -5.6 | 9.1 | -1.6 | -7.3
O=C1c2ccccc2NC(c2cnc3ccccc3n2)N1O (stereo not given) | -70.1 | -11.4 | 0.1 | -0.1 | 104.2* | -4.5
O=C(Cc1cccs1)N/N=C/c1ccco1 | -7.3 | -7.3 | 76.9* | 1.1 | -9.8 | -18.2
Clc1cccc(N/N=C/c2ccncc2)c1 | 10.9 | -5.7 | -7.8 | 3.2 | 92.7* | 22.8
COc1ccc(CN2C(=O)C(Cc3ccccc3)Nc3ncnc(N4CCc5ccccc5C4)c32)cc1 (stereo not given) | 32.2 | 16.6 | 23.0 | · | 22.4 | 36.8
O=C(Oc1cccc(/C=N/Nc2nc(N3CCOCC3)nc(N3CCOCC3)n2)c1)c1ccco1 | 19.8 | 5.0 | 5.9 | 1.5 | 0.7 | 14.6
O=C(/C=C/c1ccccc1[N+](=O)[O-])N1CCc2ccccc2C1 | 10.7 | -9.8 | 13.8 | -0.4 | -11.8 | -3.3
NC(=S)N/N=C/c1ccccc1O | 5.2 | 7.7 | -1.1 | 91.5* | -39.8 | 7.1
Cc1c(C(=O)N2CCN(S(=O)(=O)c3ccc(F)cc3)CC2)oc2ccccc12 | 18.1 | -13.2 | -12.0 | 3.0 | -9.6 | 56.0*
CCOC(=O)/C(=N\Nc1ccccc1)c1csc(Nc2ccc(C)cc2)n1 | 10.9 | 74.0 | 2.9 | 4.8 | -2.5 | 59.5*
Cc1cc(C)c(C)c(S(=O)(=O)N2CCN(C(=O)c3ccccn3)CC2)c1C | 2.9 | · | · | · | · | ·
CCOC(=O)Cn1c2c(c(=N)c3c1CCC3)CCC2 | 1.6 | -10.4 | -0.2 | -5.0 | 10.8 | -11.0
COc1ccc(/C=N/Nc2nc3ccccc3[nH]2)cc1OC | -12.9 | 4.3 | 3.5 | 20.6 | 4.6 | -18.4
C/C=C\C(=O)Nc1cccc(C2=NOC3(C2)C[C@@H](C(N)=O)N(C(=O)CC(c2ccccc2)c2ccccc2)C3)c1 (stereo not given in full) | -2.1 | -3.1 | 15.8 | 0.0 | -8.5 | 12.6
COc1cccc(CNc2ccc(C)c(Cl)c2)c1 | -24.8 | 7.4 | 3.9 | 8.3 | -4.3 | 1.9
CCC1=NN(C(=O)c2cccc(Br)c2)C(O)(c2ccc(Br)cc2)C1 (stereo not given) | 42.3 | 105.3* | 71.3* | ? | 3.9 | 5.2
O=S(=O)(NCC(c1cccnc1)N1CCN(Cc2ccccc2)CC1)c1ccc(Cl)cc1 (stereo not given) | 15.1 | 11.3 | 1.0 | 0.4 | 0.1 | 57.7*
OC(c1cccc(Cl)c1)c1nccc2ccccc12 (stereo not given) | 10.2 | -4.1 | 7.1 | -11.4 | -11.2 | -8.2
Cc1ccc(-n2nc3c(c2NC(=O)C(C)C)CS(=O)(=O)C3)cc1 | 30.1 | -19.0 | -1.3 | -0.6 | -2.5 | -8.6
Cc1ccccc1NC(=O)Cc1nc(COC(=O)CCC(=O)c2ccccc2)cs1 | 16.0 | · | · | -1.4 | · | ·
CCCOc1ccc(Br)cc1CSC(=N)N | 34.4 | 26.0 | -7.7 | 98.9* | -29.3 | 6.5
SMILES | Mdm2 MdmX PPI | CSC inhib | SKKanGAS inh | Beta cell apopt | Calb FLC | T cruzi inh
O=C(CSc1nnc(NC(=O)C2CC(=O)N(c3ccc(F)cc3)C2)s1)NCc1ccco1 (stereo not given) | 5.4 | -15.1 | 54.0* | · | 0.4 | -4.4
CCOc1ccc(N=Cc2c(C)[nH]n(-c3nc4ccccc4[nH]3)c2=O)cc1 | 34.7 | 118.2* | 41.6 | 113.8* | -6.6 | 3.7
CCCCn1c(N)c(N(CC)C(=O)C2=COCCO2)c(=O)[nH]c1=O | 27.9 | · | -6.8 | -3.3 | -1.9 | 0.2
Cc1nc(N2CCCCC2C)c2c(C)c(C(=O)Nc3cccc(C(F)(F)F)c3)sc2n1 (stereo not given) | 43.2 | · | 32.6 | 14.0 | 14.8 | 50.7
O=C(/C=C/c1ccccc1)c1cc(Br)ccc(=O)c1O | 41.3 | 93.3* | 98.4* | 16.7 | -3.5 | 48.4
O=C(CCCOc1ccc(Br)cc1)Nc1nnc(C2CC2)s1 | 17.5 | -11.3 | · | -11.2 | · | ·
